How the values were obtained:
[1] = system: A204; assay: Induction of klf2 promoter gene in human A204 cells assessed as percent induction activity at 10 uM relative to SNDX-275; type: functional
[2] = system: HeLa; assay: Selectivity ratio for induction of p21 promoter gene in human HeLa cells to induction of klf2 promoter gene in human A204 cells at 3 uM; type: functional
[3] = system: A204; assay: Induction of klf2 promoter gene in human A204 cells assessed as percent induction activity at 3 uM relative to SNDX-275; type: functional
[4] = system: HeLa; assay: Induction of p21 promoter gene in human HeLa cells assessed as percent induction activity at 10 uM relative to SNDX-275; type: functional
[5] = system: HeLa; assay: Induction of p21 promoter gene in human HeLa cells assessed as percent induction activity at 3 uM relative to SNDX-275; type: functional
[6] = system: HeLa; assay: Selectivity ratio for induction of p21 promoter gene in human HeLa cells to induction of klf2 promoter gene in human A204 cells at 10 uM; type: functional
[7] = molecular target: Histone deacetylase 3 (Homo sapiens, UniProt O15379)
Histone deacetylase 3, sequence (O15379 whole entry): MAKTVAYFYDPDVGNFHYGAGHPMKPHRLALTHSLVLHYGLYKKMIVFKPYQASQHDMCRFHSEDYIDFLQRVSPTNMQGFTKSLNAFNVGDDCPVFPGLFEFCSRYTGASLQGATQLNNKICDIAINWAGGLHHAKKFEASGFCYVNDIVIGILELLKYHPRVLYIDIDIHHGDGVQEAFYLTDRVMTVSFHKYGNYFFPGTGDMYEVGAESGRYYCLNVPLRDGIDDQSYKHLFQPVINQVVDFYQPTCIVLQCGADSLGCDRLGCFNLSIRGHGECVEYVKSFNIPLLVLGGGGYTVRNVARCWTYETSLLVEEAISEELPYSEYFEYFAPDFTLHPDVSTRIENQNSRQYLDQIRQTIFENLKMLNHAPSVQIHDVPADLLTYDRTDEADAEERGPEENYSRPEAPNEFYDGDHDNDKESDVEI

[8] = molecular target: Histone deacetylase 2 (Homo sapiens, UniProt Q92769); assay: Inhibition of HDAC2
Histone deacetylase 2, sequence (Q92769 whole entry): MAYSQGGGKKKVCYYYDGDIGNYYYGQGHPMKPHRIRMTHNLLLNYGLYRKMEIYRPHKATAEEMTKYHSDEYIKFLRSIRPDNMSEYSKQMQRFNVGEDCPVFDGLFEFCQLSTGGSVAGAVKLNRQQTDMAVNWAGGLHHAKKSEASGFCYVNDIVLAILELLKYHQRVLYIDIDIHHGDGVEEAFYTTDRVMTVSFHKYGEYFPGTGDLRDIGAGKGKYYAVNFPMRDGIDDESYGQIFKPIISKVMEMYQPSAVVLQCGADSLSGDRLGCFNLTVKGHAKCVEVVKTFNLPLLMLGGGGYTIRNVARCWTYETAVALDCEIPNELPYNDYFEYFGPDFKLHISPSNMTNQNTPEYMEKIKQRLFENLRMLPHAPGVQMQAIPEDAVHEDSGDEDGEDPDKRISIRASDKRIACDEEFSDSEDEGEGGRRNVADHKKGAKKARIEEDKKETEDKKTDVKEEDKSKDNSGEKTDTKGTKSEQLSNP

[9] = system: HeLa; assay: Antiproliferative activity against human HeLa cells after 72 hrs by tetrazolium dye assay; type: functional
In short: (§1)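 Tetrazolium dye proliferation assay over 72 h, with half-log serial dilutions from 30 µM down to 100 nM. GI50 was derived from the dose-response.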

[10] = system: U2OS; assay: Antiproliferative activity against human U2OS cells after 72 hrs by tetrazolium dye assay; type: functional; in short: as §1
[11] = system: HCT-116; assay: Antiproliferative activity against human HCT116 cells after 72 hrs by tetrazolium dye assay; type: functional; conditions: HCT-116, 72 h; in short: as §1
[12] = system: HepG2; assay: Antiproliferative activity against human HepG2 cells after 72 hrs by tetrazolium dye assay; type: functional; conditions: HepG2, 72 h; in short: as §1
[13] = system: HL-60; assay: Antiproliferative activity against human HL60 cells after 72 hrs by tetrazolium dye assay; type: functional; conditions: HL-60, 72 h; in short: as §1
[14] = system: HCT-116; assay: Cell cycle arrest in human HCT116 cells after 24 hrs; type: functional, cell-based
In short: (§2)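 HCT-116 cells treated for 24 h across a range of concentrations. Acetylated histone H4 and endogenous p21, or cell-cycle distribution, were assessed.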

[15] = molecular target: Histone deacetylase 1 (Homo sapiens, UniProt Q13547); assay: Inhibition of HDAC1
Histone deacetylase 1, sequence (Q13547 whole entry): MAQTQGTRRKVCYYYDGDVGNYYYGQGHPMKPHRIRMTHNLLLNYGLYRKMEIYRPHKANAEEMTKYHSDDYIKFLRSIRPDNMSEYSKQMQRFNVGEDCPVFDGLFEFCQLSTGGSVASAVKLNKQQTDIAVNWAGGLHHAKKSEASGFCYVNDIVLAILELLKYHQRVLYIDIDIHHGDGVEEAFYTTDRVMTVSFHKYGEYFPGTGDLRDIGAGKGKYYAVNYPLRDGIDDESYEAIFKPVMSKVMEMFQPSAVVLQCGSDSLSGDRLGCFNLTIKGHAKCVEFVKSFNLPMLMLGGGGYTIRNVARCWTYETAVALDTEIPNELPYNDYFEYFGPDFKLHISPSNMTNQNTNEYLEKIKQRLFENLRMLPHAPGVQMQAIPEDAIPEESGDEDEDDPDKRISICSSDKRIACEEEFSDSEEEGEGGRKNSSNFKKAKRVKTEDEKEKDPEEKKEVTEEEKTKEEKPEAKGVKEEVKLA

[16] = system: HCT-116; assay: Induction of endogenous p21 level in human HCT116 cells after 24 hrs; type: functional, cell-based; in short: as §2
[17] = system: HCT-116; assay: Induction of acetylated H4 level in human HCT116 cells after 24 hrs; type: functional, cell-based; in short: as §2
[18] = system: HCT-116; assay: Induction of apoptosis in human HCT116 cells after 48 hrs by annexin V/FACS analysis; type: functional, cell-based
In short: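 HCT-116 cells exposed for 48 h to several concentrations or vehicle. Apoptosis was scored as percent annexin V-positive cells by FACS.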

[19] = system: MCF7; assay: Antiproliferative activity against human MCF7 cells after 72 hrs by tetrazolium dye assay; type: functional; conditions: MCF7, 72 h; in short: as §1
[20] = system: HeLa; assay: Antiproliferative activity against human HeLa cells assessed as growth at 3 uM after 24 hrs; type: functional; conditions: read-out: Activity
In short: (§3)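 HeLa and A204 cells exposed to test agents at 3 or 10 µM for 24 h. Growth is expressed as percent of vehicle-treated control cells.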

[21] = system: HeLa; assay: Antiproliferative activity against human HeLa cells assessed as growth at 10 uM after 24 hrs; type: functional; conditions: read-out: Activity; in short: as §3
[22] = system: A204; assay: Antiproliferative activity against human A204 cells assessed as growth at 3 uM after 24 hrs; type: functional; conditions: A204, 24 h, read-out: Activity; in short: as §3
[23] = system: A204; assay: Antiproliferative activity against human A204 cells assessed as growth at 10 uM after 24 hrs; type: functional; conditions: A204, 24 h, read-out: Activity; in short: as §3

Compound	Activity [1] [%]	Activity [2]	Activity [3] [%]	Activity [4] [%]	Activity [5] [%]	Activity [6]	also measured
CN(C)CCNC(C(=O)Nc1ccc(C(F)(F)F)cc1)c1ccc(/C=C/C(=O)Nc2ccccc2N)cc1 (configuration not stated)	93	2	69	134	138	1.4	
COCCNC(C(=O)Nc1ccc(C(F)(F)F)cc1)c1ccc(/C=C/C(=O)Nc2ccccc2N)cc1 (configuration not stated)	56	0.8	45	64	36	1.1	
CC(C)c1ccc(-c2ccc(NC(=O)C(NCCN3CCCCC3)c3ccc(/C=C/C(=O)Nc4ccccc4N)cc3)cc2)cc1 (configuration not stated)	63	1.8	42	130	77	2.1	
Nc1ccccc1NC(=O)/C=C/c1ccc(C(NCCN2CCOCC2)C(=O)Nc2ccc(C(F)(F)F)cc2)cc1 (configuration not stated)	38	1.4	64	116	86	3.1	IC50 [7]: 460 nM; IC50 [8]: 290 nM; GI50 [9]: 2200 nM; GI50 [10]: 1000 nM; GI50 [11]: 1000 nM; GI50 [12]: 1700 nM; GI50 [13]: 400 nM; Activity [14]: Dose-dependent effect; IC50 [15]: 60 nM; Activity [16]: Dose-dependent effect; Activity [17]: Dose-dependent effect; Activity [18]: Dose-dependent effect; GI50 [19]: 1900 nM
Nc1ccccc1NC(=O)/C=C/c1ccc(C(NCCN2CCCCC2)C(=O)Nc2ccc(C(F)(F)F)cc2)cc1 (configuration not stated)	85	2.4	69	77	163	0.9	
CN(CCN1CCOCC1)C(C(=O)Nc1ccc(OC(F)(F)F)cc1)c1ccc(/C=C/C(=O)Nc2ccccc2N)cc1 (configuration not stated)	71	1.6	39	109	61	1.5	
Nc1ccccc1NC(=O)/C=C/c1ccc(C(NCCC2(O)CCOCC2)C(=O)Nc2ccc(C(F)(F)F)cc2)cc1 (configuration not stated)	68	0.9	64	96	55	1.4	
Nc1ccccc1NC(=O)/C=C/c1ccc(C(NCCN2CCCCC2)C(=O)Nc2ccc(-c3ccc(C(F)(F)F)c(F)c3)cc2)cc1 (configuration not stated)	54	2.4	32	92	77	1.7	
Nc1ccccc1NC(=O)/C=C/c1ccc(C(NCCN2CCCCC2)C(=O)Nc2ccc(-c3ccc(C4CC4)cc3)cc2)cc1 (configuration not stated)	90	2.2	65	187	143	2.1	IC50 [7]: 360 nM; IC50 [8]: 240 nM; growth at 3 µM [20]: 103%; growth at 10 µM [21]: 81%; growth at 3 µM [22]: 93%; IC50 [15]: 50 nM; growth at 10 µM [23]: 89%
Nc1ccccc1NC(=O)/C=C/c1ccc(C(NCCN2CCSCC2)C(=O)Nc2ccc(C(F)(F)F)cc2)cc1 (configuration not stated)	63	0.9	77	95	71	1.5	
Nc1ccccc1NC(=O)/C=C/c1ccc(C(NCCCN2CCOCC2)C(=O)Nc2ccc(OC(F)(F)F)cc2)cc1 (configuration not stated)	58	2.2	38	144	83	2.5	
Nc1ccccc1NC(=O)/C=C/c1ccc(C(NCCC2CCOCC2)C(=O)Nc2ccc(C(F)(F)F)cc2)cc1 (configuration not stated)	58	1	55	64	53	1.1	IC50 [7]: 1000 nM; IC50 [8]: 800 nM; IC50 [15]: 200 nM
Nc1ccccc1NC(=O)/C=C/c1ccc(C(C(=O)Nc2ccc(C3CC3)cc2)N2CCCC2)cc1 (configuration not stated)	98	1.7	58	148	100	1.5	
CC(CNC(C(=O)Nc1ccc(-c2ccc(C3CC3)cc2)cc1)c1ccc(/C=C/C(=O)Nc2ccccc2N)cc1)N1CCOCC1 (configuration not stated)	98	2.2	75	196	161	2	
CN(CCN1CCOCC1)C(C(=O)Nc1ccc(C(F)(F)F)cc1)c1ccc(/C=C/C(=O)Nc2ccccc2N)cc1 (configuration not stated)	82	1	70	121	72	1.5	
Nc1ccccc1NC(=O)/C=C/c1ccc(C(NCc2ccco2)C(=O)Nc2ccc(C(F)(F)F)cc2)cc1 (configuration not stated)	21	0.6	30	36	19	1.7	
CC(CNC(C(=O)Nc1ccc(OC(F)(F)F)cc1)c1ccc(/C=C/C(=O)Nc2ccccc2N)cc1)N1CCOCC1 (configuration not stated)	44	2.2	72	104	160	2.4	growth at 3 µM [20]: 107%; growth at 10 µM [21]: 83%; growth at 3 µM [22]: 97%; growth at 10 µM [23]: 93%
Nc1ccccc1NC(=O)/C=C/c1ccc(C(NCCN2C[C@@H]3C[C@H]2CO3)C(=O)Nc2ccc(OC(F)(F)F)cc2)cc1 (some centres not stated)	63	2.6	39	152	98	2.4	growth at 3 µM [20]: 103%; growth at 10 µM [21]: 82%; growth at 3 µM [22]: 97%; growth at 10 µM [23]: 90%
Nc1ccccc1NC(=O)/C=C/c1ccc(C(C(=O)Nc2ccc(C(F)(F)F)cc2)N2CCCC2)cc1 (configuration not stated)	69	1.4	62	89	85	1.3	
CN(C)CCNC(C(=O)Nc1ccc(OC(F)(F)F)cc1)c1ccc(/C=C/C(=O)Nc2ccccc2N)cc1 (configuration not stated)	74	1.8	85	182	152	2.5	
Nc1ccccc1NC(=O)/C=C/c1ccc(C(NCCN2CCCCC2)C(=O)Nc2ccc(OC(F)(F)F)cc2)cc1 (configuration not stated)	40	2.9	39	136	112	3.4	growth at 3 µM [20]: 105%; growth at 10 µM [21]: 61%; growth at 3 µM [22]: 95%; growth at 10 µM [23]: 88%
Nc1ccccc1NC(=O)/C=C/c1ccc(C(NCCCN2CCOCC2)C(=O)Nc2ccc(C3CC3)cc2)cc1 (configuration not stated)	95	1.7	70	178	117	1.9	
CN(C)C(C(=O)Nc1ccc(C(F)(F)F)cc1)c1ccc(/C=C/C(=O)Nc2ccccc2N)cc1 (configuration not stated)	33	0.5	45	43	24	1.3	
Nc1ccccc1NC(=O)/C=C/c1ccc(C(NCCN2CCCCC2)C(=O)Nc2ccc(-c3ccc(C(F)(F)F)cc3F)cc2)cc1 (configuration not stated)	84	1.7	65	153	110	1.8	
N#Cc1ccc(-c2ccc(NC(=O)C(NCCN3CCCCC3)c3ccc(/C=C/C(=O)Nc4ccccc4N)cc3)cc2)cc1 (configuration not stated)	92	1.8	72	157	128	1.7	
Nc1ccccc1NC(=O)/C=C/c1ccc(C(NCCCN2CCOCC2)C(=O)Nc2ccc(C(F)(F)F)cc2)cc1 (configuration not stated)	79	1.9	73	130	139	1.7	
Nc1ccccc1NC(=O)/C=C/c1ccc(C(N)C(=O)Nc2ccc(C(F)(F)F)cc2)cc1 (configuration not stated)	40	1	32	73	31	1.8	
